High-throughput results (PubChem)
Jurkat NFkB inh: inhibitors of induced NF-kB luciferase reporter, primary screen, TCR NF-kB activation inhibitor project, cell-based, luminescence, uHTS. Jurkat, PMA/ionomycin-induced NF-kB luciferase reporter. inhibition, % at 4 µM. 330,000 tested, 0.53% active; in the data active = inhibition above about 50%
HSF1 activator: HSF-1 activators, primary screen, NIH3T3-HGL cells, MG132 stress, luminescence, single point | NIH3T3-HGL HSF-1 luciferase reporter, 8 h; 100% = twice DMSO control signal | activation, % at 9 µM | 300,000 tested, 1.7% active;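 active = mean replicate activation of at least 50% with a set share of replicates each reaching 50%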
GPR7 antag: GPR7 receptor antagonists, primary screen, cell-based, fluorescence, single concentration. Neuropeptides B/W receptor type 1 (Homo sapiens), P48145. GPR7-expressing cells, fluorescence antagonist assay. inhibition, % at 4.4 µM. 290,000 tested, 1.1% active. AID 1861, 2009; in the data active = inhibition above about 16%, passing the limit was not always enough;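 note: cells stimulated with the agonist NPW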
Target sequence (P48145 whole entry, looked up): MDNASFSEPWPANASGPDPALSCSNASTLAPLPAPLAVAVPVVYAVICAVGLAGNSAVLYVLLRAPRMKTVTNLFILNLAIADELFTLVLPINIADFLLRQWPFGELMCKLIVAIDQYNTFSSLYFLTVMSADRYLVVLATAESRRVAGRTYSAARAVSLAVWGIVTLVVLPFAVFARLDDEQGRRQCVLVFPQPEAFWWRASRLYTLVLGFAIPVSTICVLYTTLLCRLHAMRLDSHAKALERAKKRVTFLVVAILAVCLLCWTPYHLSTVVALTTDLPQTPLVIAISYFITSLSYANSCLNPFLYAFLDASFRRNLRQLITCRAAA
T cruzi repl: inhibitors of intracellular T. cruzi growth, primary screen, luminescence, NIH3T3 host cells | inhibition, % (no concentration beside the values) | T. cruzi beta-gal in NIH3T3, 90 h | 300,000 tested, 1.4% active;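 active = mean inhibition across valid replicates above about 55%, limit read from the data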;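 note: signal also drops with host cell toxicity which is not excluded here; higher percent means less beta-gal luminescence so fewer parasites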
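System: mouse NIH/3T3 fibroblasts infected with β-gal-expressing T. cruzi Tulahuen C4 / Input: NIH/3T3 cells, 5,000 per well / Buffer or medium: Low-serum DMEM with 2% FBS / Probe or stimulus: 5000 reporter trypomastigotes per well / Schedule: ≥90 h infection period, 3 h prior cell attachment / Measured by: GalScreen luminescence, 60 min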
HSF1 inhib: HSF1 inhibitors in luciferase reporter cells, primary screen, cell-based, NIH3T3, luminescence; NIH3T3-HGL HSE-luciferase, MG132-induced, luminescence 8 h; stronger effect = lower value; activity change, negative = inhibition, % at 7.5 µM (by protocol); 300,000 tested, 0.77% active; AID 2098, 2009;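 active = more than half of replicate wells show activity change below -50%, luminescence cut by over half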;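 note: luciferase reports HSF-1 transcriptional activity via heat shock element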
697 NFkB inh: inhibitors of PMA/ionomycin-induced NF-kB reporter, 697 cells, primary screen, B-cell NF-kB inhibitor project, cell-based, luminescence, uHTS. 330,000 tested, 0.33% active. inhibition, % at 4 µM. 697 B-cell NF-kB luciferase reporter, 16 h. AID 435022, 2010; in the data active = inhibition above about 35%
Numbers stand for hits; n = inactive; x = no result shown. Sampled rows, rich in hits. Any-hit rate of the full collection: about 4.8%.

SMILES | Jurkat NFkB inh | HSF1 activator | GPR7 antag | T cruzi repl | HSF1 inhib | 697 NFkB inh
Cc1ccc(/C=C(\NC(=O)c2ccccc2)C(=O)N2CCCC2C(=O)O)cc1 (stereo not drawn) | n | n | n | n | n | n
NC(=O)c1ccc[n+](CC(=O)c2ccc(Br)cc2)c1 | n | n | n | n | n | n
Cc1nn(-c2ccccc2)c(C)c1/C=N/NC(=O)c1cccs1 | n | n | n | n | n | n
N=C1S/C(=C\c2ccc(-c3cccc(Cl)c3)o2)C(=O)N1c1nccs1 | x | 222.6 | n | n | n | x
Cc1ccc2[nH]c3c(c2c1)CCCC3=O | n | n | n | n | n | n
O=[N+]([O-])c1ccc(S(=O)(=O)NCCS(=O)(=O)N2CCN(c3ccccc3)CC2)cc1 | n | n | n | 56 | n | n
C[C@@H](c1ncncc1F)[C@](O)(Cn1cncn1)c1ccc(F)cc1F | x | x | n | x | x | x
CN(C1=C(NC(=O)c2ccccc2)C(=O)c2ccccc2C1=O)C1CCS(=O)(=O)C1 (stereo not drawn) | n | 66 | n | n | n | n
Cc1oc(-c2cccc(Cl)c2)nc1CN1CCCC(C(=O)NC(C)c2ccc3c(c2)OCCO3)C1 (stereo not drawn) | n | 54.5 | n | n | n | n
O=C(Nc1ccc([N+](=O)[O-])cn1)c1cc(-c2cccc(Cl)c2)nc2ccccc12 | n | n | n | 56 | n | n
N#Cc1nc(COc2ccccc2)oc1N1CCCCC1 | n | n | n | n | n | n
O=C(/C=C/c1cccc(C(F)(F)F)c1)OCC(=O)N1CCN(c2ccccc2)CC1 | n | x | x | x | x | n
CC1CCCCC1NC(=O)C1CCN(S(=O)(=O)c2cccc3nonc23)CC1 (stereo not drawn) | n | n | n | n | n | n
Cc1ccc(NCC(=O)N/N=C\c2ccc([N+](=O)[O-])o2)cc1 | n | n | n | n | n | n
Cc1ccc2nc(Cl)c(/C=C/C(=O)c3ccco3)cc2c1 | n | n | n | n | n | n
O=C(NCCc1ccco1)C(=O)NCC1CCCN1S(=O)(=O)c1ccccc1 (stereo not drawn) | n | n | x | n | n | n
Cc1nc2c(cc1C(=O)N/N=C/c1ccc(O)c(O)c1)c(=O)n(C)c(=O)n2C | n | n | n | n | -73 | n
CN(CC(=O)Nc1ccc(Cl)c(Cl)c1)C(=O)C1CCCC1 | n | x | x | x | x | n
CNC(=S)N1N=C(c2ccc(Br)cc2)CC1c1ccc(Br)cc1 (stereo not drawn) | n | n | n | 78 | n | n
O=C(CSc1nc(=O)[nH]c2c1CCCC2)Nc1ccc(F)cc1F | n | n | x | n | n | n
CCOc1ccc(NS(=O)(=O)c2ccc(C(=O)N(C)CC(=O)Nc3ccc(C)cc3)cc2)cc1 | n | 59 | x | n | n | n
N#CC1=C2SCC(O)(c3ccccc3)N2C(=O)CC1c1cccs1 (stereo not drawn) | x | x | 17 | x | x | x
Cc1ccc(NCc2nc(SCC(=O)Nc3ccccc3)n[nH]2)cc1 | n | n | n | n | n | n
O=C(Cn1nc(-c2ccccc2Cl)ccc1=O)Nc1ccccc1-c1ccccc1 | n | 53 | n | n | n | n
C=CCC(C(=O)OC)(C(=O)OC)c1ccc(C(F)(F)F)cc1[N+](=O)[O-] | n | n | n | n | n | n
SMILES | Jurkat NFkB inh | HSF1 activator | GPR7 antag | T cruzi repl | HSF1 inhib | 697 NFkB inh
O=C(CCCC(=O)c1ccc(F)cc1)c1ccc(F)cc1 | n | 81 | n | n | n | n
Cc1cccc(C)c1-n1c(C)cc(/C=C2\NC(=O)NC2=O)c1C | n | n | n | n | -52 | n
O=C(N/N=C\c1ccc(Cl)s1)C1COc2ccccc2O1 (stereo not drawn) | n | n | n | n | n | n
CCCCn1c(SCC(=O)N2CCCC2)nc2cc(S(N)(=O)=O)ccc21 | n | n | n | n | n | n
Cc1c(C(=O)Nc2ccccc2[N+](=O)[O-])csc1-c1ccccc1 | n | 61 | n | n | n | n
COc1nn(-c2ccccc2)c(=O)c(Cl)c1Cl | n | n | n | n | -93.2 | n
O=C(c1ccc2c(c1)OCO2)N1CCN(S(=O)(=O)c2ccc(Br)cc2Cl)CC1 | n | x | x | x | x | n
COc1ccc(CNC(=O)[C@H](C)NC(=O)[C@@H]2Cc3ccccc3CN2)cc1 | n | n | n | n | n | n
